Bioassay records: PubChem BioAssay, Johns Hopkins Ion Channel Center
TRPC6 inhibitor: mouse TRPC6 channel inhibitors, primary screen, cell-based, HEK293, membrane potential dye; Short transient receptor potential channel 6 (Mus musculus), Q61143; B-score at 10 µM; ACh-evoked depolarization; stronger effect = lower value; hit rate 1.1% among 310,000;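 active = B-score under library mean minus 3 SD, initial fluorescence not abnormally high, positive integrated signal ratio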;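 also: B-score derived from integrated fluorescence ratio over the kinetic read; more negative B-score means stronger inhibition of depolarization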
TRPC4 act: activators of mouse TRPC4 channel, primary screen, Fluo4 calcium, HEK293 TRPC4beta/mu-opioid cells; Short transient receptor potential channel 4 (Mus musculus), Q9QUQ5; Fluo4 calcium fluorescence; stronger effect = higher value; B-score at 10 µM; hit rate 0.49% among 310,000;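 active = B-score above 5 SD of library B-scores, and initial fluorescence ratio not above library mean plus 5 SD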;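 also: positive B-score marks a calcium rise read as TRPC4 activation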
Target sequence (Q9QUQ5 whole entry, looked up): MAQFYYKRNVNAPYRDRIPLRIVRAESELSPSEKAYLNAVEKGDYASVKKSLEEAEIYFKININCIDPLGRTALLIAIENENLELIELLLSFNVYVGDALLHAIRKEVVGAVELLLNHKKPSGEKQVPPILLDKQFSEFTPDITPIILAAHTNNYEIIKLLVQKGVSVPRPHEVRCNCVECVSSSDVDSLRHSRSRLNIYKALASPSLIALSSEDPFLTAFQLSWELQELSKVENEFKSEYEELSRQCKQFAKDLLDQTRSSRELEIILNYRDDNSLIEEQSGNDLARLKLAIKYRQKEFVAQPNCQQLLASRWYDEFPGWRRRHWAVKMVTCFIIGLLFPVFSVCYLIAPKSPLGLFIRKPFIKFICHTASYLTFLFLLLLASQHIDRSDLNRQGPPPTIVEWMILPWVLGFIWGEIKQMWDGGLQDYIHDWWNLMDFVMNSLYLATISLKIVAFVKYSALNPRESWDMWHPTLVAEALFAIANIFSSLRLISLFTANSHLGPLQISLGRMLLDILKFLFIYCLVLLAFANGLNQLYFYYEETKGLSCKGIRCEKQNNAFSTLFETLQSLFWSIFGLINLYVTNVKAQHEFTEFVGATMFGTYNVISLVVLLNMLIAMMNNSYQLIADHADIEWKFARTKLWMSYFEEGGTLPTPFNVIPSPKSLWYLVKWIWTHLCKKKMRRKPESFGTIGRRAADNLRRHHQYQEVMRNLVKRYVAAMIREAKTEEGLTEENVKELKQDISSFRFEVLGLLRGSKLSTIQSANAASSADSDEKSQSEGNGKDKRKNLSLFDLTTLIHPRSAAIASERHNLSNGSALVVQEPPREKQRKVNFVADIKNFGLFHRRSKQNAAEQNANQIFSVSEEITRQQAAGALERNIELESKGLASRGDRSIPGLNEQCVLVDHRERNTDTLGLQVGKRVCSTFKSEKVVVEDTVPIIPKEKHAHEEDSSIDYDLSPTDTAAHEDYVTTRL
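Incubation: 45 min room-temperature Fluo4 loading, 110 s read / System: HEK293 cells stably co-expressing mouse TRPC4beta and mu-opioid receptor / Signal: Fluo4 fluorescence, kinetic / Control set: buffer (low) and maximal DAMGO (high) / Measure: integrated baseline-normalised fluorescence ratio, converted to per-well B score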
TRPC4 PAM: positive allosteric modulators of TRPC4, primary screen, cell-based, mouse TRPC4beta, HEK293 mu-opioid, Fluo-4 calcium. hit rate 0.42% among 310,000. DAMGO EC20, Fluo-4 Ca2+ flux; stronger effect = higher value. B-score at 10 µM;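 active = B-score of calcium response area above 5 SD of library B-scores, with initial fluorescence ratio within 5 SD of library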
TRPC6 act: mouse TRPC6 channel activators, primary screen, cell-based, HEK293, membrane potential dye | Short transient receptor potential channel 6 (Mus musculus), Q61143 | HEK293-TRPC6 membrane potential dye fluorescence; stronger effect = higher value | B-score at 10 µM | hit rate 0.13% among 310,000;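 active = B-score of the integrated fluorescence ratio above library mean plus 3 SD, and starting fluorescence ratio within library mean plus 5 SD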;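 also: higher score means more depolarization so channel activation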
TRPC4 block: inhibitors of mouse TRPC4 channel, primary screen, Fluo4 calcium, HEK293 TRPC4beta/mu-opioid cells; Short transient receptor potential channel 4 (Mus musculus), Q9QUQ5; DAMGO-evoked Fluo4 calcium flux; stronger effect = lower value; B-score at 10 µM; hit rate 0.39% among 300,000;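 active = B-score over 3 SD under the library average, no early fluorescence shift, positive overall ratio signal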
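Material: HEK293 cells with stable TRPC4beta plus mu-opioid receptor expression; probe or stimulus: DAMGO in two steps, submaximal then maximal; technique: Fluo4 calcium fluorescence by kinetic imaging, 5 s 1 Hz baseline; measure: integrated fluorescence ratio relative to baseline, converted to per-well B score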
HEK293 TRPC6 ctr: parental HEK293 membrane potential modulation, confirmation, counter-screen for TRPC6 modulator project, cell-based. membrane potential dye fluorescence. membrane potential signal change, % at 10 µM. hit rate 51% among 2,400. shares compounds with TRPC6 inhibitor. AID 488924, 2010;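 active = membrane potential signal moves up or down beyond 5 SD from buffer-only wells, on both duplicate plates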
HEK293 MPD ctr 2: parental HEK293 nonspecific activity of TRPC6 modulators, second screen | membrane potential dye fluorescence; after compound, maximal acetylcholine stimulation | hit rate 14% among 2,400 | shares compounds with TRPC6 inhibitor | inhibition, % at 10 µM;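 active = membrane potential signal drops by more than 5 SD from the mean control signal, in both duplicate plates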
TRPC4 ctr mod: TRPC4 modulation by TRPC6 hit compounds, confirmation, selectivity assay for TRPC6 modulator project, cell-based, HEK293 TRPC4/mu-opioid, membrane potential dye, mouse; shares compounds with TRPC6 inhibitor; membrane potential fluorescence; percent change from control (negative = decrease, positive = increase), % at 10 µM; hit rate 69% among 2,400; AID 488927, 2010;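 active = membrane potential signal moved up or down beyond 5 SD of buffer control wells, in both duplicate plates, actives on both sides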
TRPC4 ctr inh 2: second check of whether TRPC6 modulators also affect mouse TRPC4; shares compounds with TRPC6 inhibitor; HEK293 TRPC4/mu-opioid, membrane potential dye fluorescence; stimulated with maximal-effect DAMGO; inhibition, % at 10 µM; hit rate 55% among 2,400; AID 488928;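 active = drop in membrane potential signal beyond 5 SD of the control wells in both duplicate plates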;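 also: TRPC4 counter screen for TRPC6 hits run under conditions tuned for TRPC6 not TRPC4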
TRPC6 block conf: mouse TRPC6 channel inhibitors, confirmation, HEK293 cells, membrane potential dye, duplicate | shares compounds with TRPC6 inhibitor | ACh-evoked depolarization | inhibition, % at 10 µM | hit rate 43% among 3,300;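 active = fluorescence ratio falls more than 5 SD below the full-stimulation control mean, in both duplicate runs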;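 also: integrated fluorescence ratio of peak minus minimum over baseline after agonist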
TRPC6 act conf: mouse TRPC6 channel activators, confirmation, HEK293 cells, membrane potential dye, duplicate. shares compounds with TRPC6 inhibitor. HEK293-TRPC6 membrane potential dye fluorescence, FDSS. activation, % at 10 µM. hit rate 11% among 2,800;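 active = ratio signal rise beyond 5 SD above unstimulated control wells' mean, seen in both duplicate runs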
Hits are given with their value; - = inactive; . = not tested or not shown; + = active, no number. A selection: hits, their analogues and other compounds. The true share with any hit is near 2.3%.

SMILES	TRPC6 inhibitor	TRPC4 act	TRPC4 PAM	TRPC6 act	TRPC4 block	HEK293 TRPC6 ctr	HEK293 MPD ctr 2	TRPC4 ctr mod	TRPC4 ctr inh 2	TRPC6 block conf	TRPC6 act conf
COC(=O)c1ccccc1NC(=O)c1cc[n+](C)cc1	-5.8	-	-	-	-	-200.5%	-	-33.0%	-	-	-
N#CC1(NC(=O)COC(=O)c2cc(=O)[nH]c3ccccc23)CCCCC1	-	-	-	-	-	.	.	.	.	.	.
COc1cc(/C=C2/C(=O)N(c3cccc(Br)c3)N=C2C)cc(OC)c1O	-5.4	-	-	-	-	-	-	-26%	72%	53%	-
Cc1cc(NC(=O)CCC(=O)N(c2ccccc2)C(C(=O)NC2CCCC2)c2ccccc2F)no1 (stereo not given)	-	-	-	-	-	.	.	.	.	.	.
Cc1ccc(C(=O)NNC(=O)c2ccco2)cc1	-	-	-	-	-	.	.	.	.	.	.
Cc1cccc2c1Sc1ccccc1CC2=O	-	-	-	-	-	.	.	.	.	.	.
COCCN(C(=O)COC(=O)CCOc1cccc(C)c1)c1c(N)n(Cc2ccccc2)c(=O)[nH]c1=O	-	-	-	-	-	.	.	.	.	.	.
COc1ccc(N(C)C(=O)C2CCN(S(=O)(=O)c3cccc4nonc34)CC2)c(OC)c1	-	-	-	-	-	.	.	.	.	.	.
CCc1ccccc1OCC(=O)NC1CCCC1	-5.8	-	-	-	-	112%	-	20%	-	41%	.
COc1ccc(/C=N/n2c(C)nc3ccccc3c2=O)cc1OC	-6.27	-	-	-	-	-	-	-	-	-	-
O=C(Nc1ccc(Cl)c([N+](=O)[O-])c1)c1ccncc1	-	-	-	-	-	.	.	.	.	.	.
COc1ccc([N+](=O)[O-])cc1Nc1c2ccccc2nc2ccccc12	-	-	-	-	-	.	.	.	.	.	.
CCn1c(SCC(N)=O)nc2sc3c(c2c1=O)CCN(C)C3	-5.95	-	-	-	-	-203.0%	-	-36.5%	36.0%	44.5%	-
O=C(O)c1ccc(S(=O)(=O)N2CCSCC2)cc1	-	-	-	-	-	.	.	.	.	.	.
COc1ccc2c(c1)c(C(=O)CN1CCN(c3ccccc3)CC1)c(C)n2C	-	-	-	-	-	.	.	.	.	.	.
Cc1nnc(SCCn2c(N3CCN(Cc4ccccc4)CC3)nc3c2c(=O)[nH]c(=O)n3C)s1	-7.77	-	-	-	-	-278.5%	-	-43.5%	-	-	-
Cc1sc2ncnc(N3CCC(C(=O)Nc4nnc(CC(C)C)s4)CC3)c2c1C	-	-	-	-	-	.	.	.	.	.	.
CCn1c(SCC(=O)Nc2ccc3c(c2)n(C)c(=O)n3C)nnc1-c1ccncc1	-	-	-	12.4	-	246.5%	-	36.5%	-	-	118.5%
CCCc1c(O)nc(SCC(=O)N2CCCCC2)[nH]c1=O	-	-	-	-	-	.	.	.	.	.	.
